# CHO parental Ca – counter-screen for OX1R antagonists: effect in parental CHO cells | parental CHO-K1, ATP-induced calcium, Fluo-8 fluorescence | inhibition, % at 5.6 µM | 330,000 tested, 0.63% active;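 active = inhibition above that plate's mean sample inhibition plus 3 SD, cut at about 26% in these data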;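 also: 0% = ATP-challenged DMSO wells and 100% = DMSO wells without ATP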
#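 Measured by: calcium-sensitive Fluo-8 fluorescence / Test system: CHO parental line / Controls: ATP-challenged DMSO wells low, unchallenged DMSO wells high / Measure: % inhibition / Compound: single nominal dose of 5.6 µM per compound / Replicates: single well per compound, no replicates / Reagent: ATP as calcium-mobilizing challenge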
# TAAR1 agonist – human TAAR1 agonism; 360,000 tested, 0.99% active; activation, % at 3 µM; Q96RJ0; CHO RD-HGA16 TAAR1, Fluo-8 calcium fluorescence; vehicle wells 0%, saturating PEA agonist 100%;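 active = activation above the mean activation of all test compounds in the run plus 3 SD, cut at about 38% in these data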
#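 System: CHO-derived RD-HGA16 cells with stable Gα16 and human TAAR1 / Times: 17-24 h plating, Fluo-8 75 min 37 °C, 30 min RT / Technique: calcium-sensitive Fluo-8 signal, excitation 470-495, emission 515-575 nm / Measure: % activation relative to PEA EC100 response / Benchmarks: DMSO and PEA EC100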
# OX1R antag-1 – antagonists of human orexin 1 receptor (OX1R). OX1R-expressing cells, FRET antagonist read-out. inhibition, % at 6.6 µM. 330,000 tested, 1.8% active. AID 485270; in the data active = inhibition mostly above about 38%, no sharp cut-off; inactive = mostly below about 40%;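 also: 0% = agonist challenge alone and 100% = reference antagonist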
# Target sequence (O43613 whole entry, looked up): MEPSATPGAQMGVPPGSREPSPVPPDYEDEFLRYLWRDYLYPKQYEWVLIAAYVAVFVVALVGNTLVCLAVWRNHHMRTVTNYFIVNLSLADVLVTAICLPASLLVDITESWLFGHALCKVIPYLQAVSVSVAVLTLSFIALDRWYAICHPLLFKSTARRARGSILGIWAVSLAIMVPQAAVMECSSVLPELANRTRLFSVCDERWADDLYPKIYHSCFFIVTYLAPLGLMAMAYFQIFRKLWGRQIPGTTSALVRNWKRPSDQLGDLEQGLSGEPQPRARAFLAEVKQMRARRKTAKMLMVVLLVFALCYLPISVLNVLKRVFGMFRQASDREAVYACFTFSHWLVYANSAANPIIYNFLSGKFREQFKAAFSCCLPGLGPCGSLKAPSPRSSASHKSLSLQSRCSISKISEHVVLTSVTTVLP
# OX1R antag-2 – antagonists of human orexin 1 receptor. O43613. CHO/OX1R cells, Fluo-8 calcium fluorescence, orexin A. inhibition, % at 5 µM. 330,000 tested, 0.43% active;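 active = inhibition above its plate's threshold, mean inhibition of all tested compounds on the plate plus 3 SD, cut at about 37% in these data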;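 also: 0% = orexin A challenge wells and 100% = SB-334867-A antagonist wells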
# GPR7 antagonist – blocks human GPR7 receptor signaling; AID 1861; inhibition, % at 4.4 µM; 290,000 tested, 1.1% active; GPR7-expressing cells, fluorescence antagonist assay; in the data active = inhibition above about 16%, passing the limit was not always enough;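 also: cells stimulated with the agonist NPW; 0% = agonist with vehicle and 100% = vehicle without agonist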
# TAAR1 antag – antagonists of human TAAR1; Q96RJ0; inhibition, % at 3 µM; 360,000 tested, 1.5% active; CHO RD-HGA16 TAAR1, Fluo-8 calcium fluorescence, antagonist;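 active = inhibition above a per-plate cutoff, the mean inhibition of test compounds on that plate plus 3 SD, cut at about 49% in these data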;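 also: 0% = DMSO plus EC80 beta-PEA response and 100% = DMSO alone without agonist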
#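 Assay system: CHO-derived RD-HGA16 cells stably expressing human TAAR1 plus Gα16. Timing: 140 s kinetic read after compound, 140 s after agonist. Technique: kinetic Fluo-8 calcium fluorescence measurement. Measure: % inhibition of agonist calcium response.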
# OX1R Ca confirm – confirmation of human orexin 1 receptor antagonists; CHO/OX1R cells, orexin A calcium Fluo-8 fluorescence; shares compounds with OX1R antag-2; inhibition, % at 5 µM; AID 492963; 1,100 tested, 38% active; in the data active = inhibition above about 29%;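 also: 0% = agonist challenge alone and 100% = reference antagonist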
# CHO Ca triplic – counter-screen for OX1R antagonists: effect in parental CHO cells; shares compounds with OX1R antag-2; parental CHO-K1, ATP-induced calcium, Fluo-8 fluorescence; inhibition, % at 5.6 µM; 1,100 tested, 9.3% active; AID 492965;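 active = inhibition above a per-plate limit, the mean inhibition of that plate's test compounds plus 3 SD, cut at about 25% in these data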;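 also: 0% = ATP challenge with DMSO and 100% = DMSO without ATP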
# * hit, by the source's call; · = not tested or not shown. Hits are enriched below; roughly 4.6% of the tested compounds scored in any of these assays.
SMILES,CHO parental Ca,TAAR1 agonist,OX1R antag-1,OX1R antag-2,GPR7 antagonist,TAAR1 antag,OX1R Ca confirm,CHO Ca triplic
COc1ccc(CN(C)c2ccc(S(=O)(=O)N3CCN(C)CC3)cc2[N+](=O)[O-])cc1OC,6,11,24,46*,·,2,3,65*
CCN(CC)c1ccc(/C=N/NC(=O)OC)c(O)c1,-22,1,26,-7,-1,31,·,·
O=C(NNC(=O)c1ccc(Br)s1)c1cccc(Cl)c1,-7,0,-1,12,·,-23,·,·
Cc1ccc2[nH]c3c(c2c1)CCNC3=O,7,1,11,-2,-12,-37,·,·
CCC1CCCCN1C(=O)COC(=O)CSc1ccc(C(N)=O)cc1[N+](=O)[O-] (stereo not drawn),-17,5,20,-12,·,-11,·,·
CCCc1ccc(C2C3=C(CC(C)(C)CC3=O)NC3=C2C(=O)c2ccccc23)cc1 (stereo not drawn),-10,10,29,66*,7,-17,25,-4
Cc1cc([N+](=O)[O-])ccc1NCc1ccccc1,18,·,12,50*,10,·,18,16
Cc1cc2c(cc1S(=O)(=O)N(C)Cc1ccccc1)OCC(=O)N2,-6,-1,3,-9,-5,10,·,·
COc1nc(N(c2ccccc2)c2ccccc2)nc(-n2ccnc2)n1,11,13,73,45*,14,47,43*,2
O=C1NCC(c2ccccc2)C1C(=O)N/N=C\c1ccc(-c2ccc(Cl)c(Cl)c2)o1 (stereo not drawn),8,0,60,52*,7,-15,51*,3
CC(=O)Oc1ccc(C(=O)Nc2cccc(-c3nnc(-c4ccco4)o3)c2)cc1,-8,18,10,-18,1,35,·,·
Cc1ccc(OCCCCn2cnc3ccccc32)cc1,4,4,16,21,-1,-27,·,·
O=[N+]([O-])c1ccc2[nH]c(O)c(N=NC(=S)NCC3CCCO3)c2c1 (stereo not drawn),-2,-2,20,1,0,-7,·,·
Cc1cc(=O)n(C(C)(C)C)c(=O)n1Cc1ccccc1,0,-3,0,-10,2,-4,·,·
COC(=O)c1cc(NC(=O)Cn2c(=O)oc3ccccc32)cc(C(=O)OC)c1,-15,5,6,-38,3,1,·,·
CCCC(=O)Nc1ccc(-c2nc3cc(C)c(C)cc3o2)cc1,0,8,13,45,-7,11,6,9
Cc1cc(NC(=O)CN(C)CC(=O)Nc2ccc(Cl)c(C(F)(F)F)c2)no1,-10,41*,12,40*,·,-12,3,0
CC(C)(C)C1CCc2c(sc3nc(SCC(=O)O)nc(N)c23)C1 (stereo not drawn),-9,-2,19,-7,-12,-17,·,·
CCN(CC)S(=O)(=O)c1cccc(C(=O)/C=C2/N(C)c3ccccc3C2(C)C)c1,13,1,27,27,-6,59*,0,8
Cc1cccc(NC(=O)c2ccc3nc(N4CCOCC4)sc3c2)c1C,-3,7,16,-24,-6,27,·,·
O=C(Nc1ncn[nH]1)c1ccc(Cl)c(S(=O)(=O)N2CCCCCC2)c1,-3,2,12,29,-4,-4,1,7
COc1ccccc1N1CCN(C(=O)c2ccc(Cn3c(=O)[nH]c4ccsc4c3=O)cc2)CC1,-13,16,2,-16,-18,48,·,·
COc1cccc(C(c2nnnn2CCc2ccccc2)N2CCN(c3ccccc3)CC2)c1OC (stereo not drawn),-3,15,34,-26,14,-21,·,·
COc1cc(/C=C/C(O)=C/C(=O)/C=C/c2ccc(O)cc2)ccc1O,25,45*,4,48,·,81*,18,18
Fc1ccc2cc(C3=CCCCC3)ncc2c1,·,-1,·,·,·,-1,·,·
SMILES,CHO parental Ca,TAAR1 agonist,OX1R antag-1,OX1R antag-2,GPR7 antagonist,TAAR1 antag,OX1R Ca confirm,CHO Ca triplic
CC(=O)c1cccc(NC(=O)c2ccc(NC(=O)CC3SC(N4CCCCC4)=NC3=O)cc2)c1 (stereo not drawn),-14,-1,12,-13,-3,2,·,·
CCOc1ccccc1NC(=O)N1CCCc2ccccc21,·,-3,·,·,2,-30,·,·
CC(=Nc1ccccc1O)c1sc2ccccc2c1O,24,30,30,34,-3,44,11,0
Nc1nc(Cl)nc2c1ncn2C1CC(O)C(CO)O1 (stereo not drawn),0,1,5,-5,·,-13,·,·
Cn1c(=O)c(C(=O)NNC(=O)c2ccc(Br)cc2)c(O)c2ccccc21,19,6,7,27,-6,5,8,16
COc1ccc(CN2C(=O)NC(C)(c3ccc(C)cc3)C2=O)cc1F (stereo not drawn),-20,6,8,56*,5,-6,-1,2
COc1ccc(-c2cn3cccnc3n2)cc1F,2,4,10,3,-8,-11,·,·
Cc1ccc(S(=O)(=O)N/N=C2/CCCCC2C2CCCCC2)cc1[N+](=O)[O-] (stereo not drawn),-7,-1,13,-15,-10,1,·,·
CCN(CC(=O)Nc1ccc(OC)cc1)C(=O)c1ccc2c(c1)NC(=O)CS2,·,0,·,·,·,-3,·,·
COc1ccc(NS(=O)(=O)c2cccc(NC(=O)COc3ccccc3[N+](=O)[O-])c2)cc1,2,11,19,51*,·,39,18,9
Cc1nc(-c2ccc(C(=O)NCCO)cc2)cs1,-1,1,5,3,-7,-19,·,·
Cc1ccc(Cn2nnnc2CN2CCC(NC(=O)C(C)(C)C)CC2)cc1,11,2,13,-25,5,19,·,·
Cc1cccc(OCC(=O)Nc2ccncc2)c1C,26,5,5,25,-5,-4,16,51*
Cc1ccccc1OCCC(=O)Nc1cccc(S(=O)(=O)Nc2ccccc2Cl)c1,-5,7,58,45*,-8,41,26,-2
Fc1ccccc1NC(=S)NCCc1ccc(Cl)cc1,·,0,·,·,-1,1,·,·
CCCN(C(=O)COC(=O)CCOc1ccc(C)cc1)c1c(N)n(Cc2ccccc2)c(=O)[nH]c1=O,-1,0,9,-6,·,-12,·,·
COc1ccccc1OCCNC(=O)C1CC(=O)N(Cc2ccc(C)cc2)C1 (stereo not drawn),-23,1,13,-22,·,-15,·,·
